Two molecules from ChEMBL document CHEMBL5678818, “Discovery of potent SOS1 inhibitors that block RAS activation via disruption of the RAS-SOS1 interaction” (Proc Natl Acad Sci U S A, 2019) can be followed below.

For test [1], the species on record is Homo sapiens. The experiment in a line: Stabilization of N-terminal His10-tagged 15N-labeled recombinant human KRAS G12C/C118S mutant (1 to 169 residues) expressed in Escherichia coli/N-terminal His10-tagged wild-type recombinant human SOS1 catalytic domain (564 to 1049 residues) expressed in Escherichia coli at 1 mM incubated for 30 mins by 2D-NMR analysis.

The species entered for test [2] is Homo sapiens. The experiment in a line: Stabilization of N-terminal His10-tagged recombinant human KRAS G12C/C118S mutant (1 to 169 residues) expressed in Escherichia coli/Series S C1 sensor chip-immobilized biotinylated N-terminal His10-tagged wild-type recombinant human SOS1 catalytic domain (564 to 1049 residues) expressed in Escherichia coli at 100 to 500 uM measured for 360 secs by SPR analysis. The conditions noted are these: dose 100-500 µM, time 360.0 sec. Summed up: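 SOS1cat is immobilized on the chip, and 250 nM KRASG12C_C118S is flowed over with or without test compound. Compound alone at 100, 250 and 500 µM is also injected to gauge unspecific binding to SOS1cat. Buffer injection serves as the blank.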
Background: Surface plasmon resonance follows binding to a sensor surface in real time, without labels.

The species entered for test [3] is Homo sapiens. The experiment in a line: Stabilization of N-terminal His10-tagged recombinant human KRAS G12C/C118S mutant (1 to 169 residues) expressed in Escherichia coli/N-terminal His10-tagged wild-type recombinant human SOS1 catalytic domain (564 to 1049 residues) expressed in Escherichia coli by HTRF analysis. The method, boiled down: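 HTRF equilibrium-binding read-out of KRASG12C_C118S with SOS1cat, detected by fluorescently labelled antibodies including a terbium donor. Signal normalized with DMSO control as 100% and no-SOS1cat wells as 0%. Data are mean ± SD, n = 4.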
A general note: In TR-FRET formats the signal depends on donor and acceptor labels being close together.

Calls of active or inactive are those of the source. The rule behind the calls is not given here.

For `NCCCc1ccc(Cl)cc1`, the result in the test listed under Homo sapiens [1], in the test filed under Homo sapiens [2] and in the test filed under Homo sapiens [3] was Active.
Regarding `O=C(CO)N1CCc2ccccc2C1`, the outcome in the test listed under Homo sapiens [1], in the test filed under Homo sapiens [2] and in the test listed under Homo sapiens [3] was inactive.
